{
  "source": "ChEMBL document CHEMBL1255350",
  "about": "“Plasma and cerebrospinal fluid pharmacokinetics of moxifloxacin in a patient with tuberculous meningitis” (Antimicrob Agents Chemother, 2008)",
  "key": {"[1]": {"system": "Mycobacterium tuberculosis", "test": "Antimicrobial activity against Mycobacterium tuberculosis", "format": "functional", "summary_of_the_method": "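MIC for the patient's isolate was determined by the Middlebrook 7H10 agar dilution method. It was used to calculate AUC0-24/MIC ratios.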"}, "Homo sapiens [2]": {"system": "Homo sapiens", "test": "Cardiotoxicity in patient with intracerebral and leptomeningeal tuberculosis assessed as QT prolongation at 800 […], po […]", "format": "toxicity, organism-based", "parameters": "route oral", "conditions": "in vivo"}, "Homo sapiens [3]": {"system": "Homo sapiens", "test": "Hepatotoxicity in patient with intracerebral and leptomeningeal tuberculosis at 400 […], po QD measured on day 3", "format": "toxicity, organism-based", "parameters": "route oral", "conditions": "in vivo"}, "[4]": {"test": "Cmax in plasma of patient with intracerebral and leptomeningeal tuberculosis at 800 […], po QD measured on day 3", "format": "ADME, organism-based", "parameters": "route oral", "conditions": "human", "summary_of_the_method": "(§1)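 Single patient with intracerebral and leptomeningeal TB without active meningitis. Oral dosing once daily at 400 mg, then 800 mg, each sampled at steady state on day 3. Blood and CSF were drawn through a peripheral intravenous catheter and an external lumbar drain into heparin tubes. Sampling was predose and at 2, 4, 8, 12 and 24 h. Plasma was spun 1,500 × g for 10 min at room temperature and stored at −20°C.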"}, "[5]": {"test": "Cmax in CSF of patient with intracerebral and leptomeningeal tuberculosis at 400 […], po QD measured on day 3", "format": "ADME, organism-based, Cerebrospinal fluid", "parameters": "route oral", "conditions": "human"}, "Homo sapiens [6]": {"system": "Homo sapiens", "test": "Renal toxicity in patient with intracerebral and leptomeningeal tuberculosis at 400 […], po QD measured on day 3", "format": "organism-based", "parameters": "route oral", "conditions": "in vivo", "summary_of_the_method": "(§2)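 Safety was monitored during oral once-daily treatment at 400 and then 800 mg. QTc was tracked by ECG, and blood samples were taken for renal and liver function tests.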"}, "[7]": {"test": "AUC (0 to 24 hrs) in CSF of patient with intracerebral and leptomeningeal tuberculosis at 800 […], po QD measured on day 3", "format": "ADME, organism-based, Cerebrospinal fluid", "parameters": "time < 24 hr, route oral", "conditions": "human", "summary_of_the_method": "(§3)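 Single patient on steady-state oral moxifloxacin, 400 or 800 mg once daily, sampled on day 3 of each dose. CSF was taken from an external lumbar drain and blood from a peripheral IV catheter into heparin tubes, predose and at 2, 4, 8, 12 and 24 h. Plasma was separated at 1,500 × g for 10 min at room temperature and stored at −20°C.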"}, "[8]": {"test": "Tmax in plasma of patient with intracerebral and leptomeningeal tuberculosis at 800 […], po QD measured on day 3", "format": "ADME, organism-based", "parameters": "route oral", "conditions": "human"}, "[9]": {"test": "Tmax in plasma of patient with intracerebral and leptomeningeal tuberculosis at 400 […], po QD measured on day 3", "format": "ADME, organism-based", "parameters": "route oral", "conditions": "human"}, "[10]": {"test": "AUC (0 to 24 hrs) in plasma of patient with intracerebral and leptomeningeal tuberculosis at 800 […], po QD measured on day 3", "format": "ADME, organism-based", "parameters": "time < 24 hr, route oral", "conditions": "human"}, "Homo sapiens [11]": {"system": "Homo sapiens", "test": "Cardiotoxicity in patient with intracerebral and leptomeningeal tuberculosis assessed as QT prolongation at 400 […], po […]", "format": "toxicity, organism-based", "parameters": "route oral", "conditions": "in vivo"}, "[12]": {"test": "AUC (0 to 24 hrs) in CSF of patient with intracerebral and leptomeningeal tuberculosis at 400 […], po QD measured on day 3", "format": "ADME, organism-based, Cerebrospinal fluid", "parameters": "time < 24 hr, dose 400 mg/kg, route oral", "conditions": "human"}, "Homo sapiens [13]": {"system": "Homo sapiens", "test": "Renal toxicity in patient with intracerebral and leptomeningeal tuberculosis at 800 […], po QD measured on day 3", "format": "organism-based", "parameters": "route oral", "conditions": "in vivo"}, "[14]": {"test": "fAUC (0 to 24 hrs) in CSF of patient with intracerebral and leptomeningeal tuberculosis at 400 […], po QD measured on day 3", "format": "ADME, organism-based, Cerebrospinal fluid", "parameters": "route oral", "conditions": "human, in vivo", "summary_of_the_method": "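Same patient and sampling: oral 400 or 800 mg once daily at steady state, day 3 of each dose, predose to 24 h, with CSF from a lumbar drain and heparinized blood from an IV catheter. Free AUC0-24 was calculated assuming 40% protein binding.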"}, "Homo sapiens [15]": {"system": "Homo sapiens", "test": "Hepatotoxicity in patient with intracerebral and leptomeningeal tuberculosis at 800 […], po QD measured on day 3", "format": "toxicity, organism-based", "parameters": "route oral", "conditions": "in vivo", "summary_of_the_method": "as §2"}, "[16]": {"test": "AUC (0 to 24 hrs) in plasma of patient with intracerebral and leptomeningeal tuberculosis at 400 […], po QD measured on day 3", "format": "ADME, organism-based", "parameters": "time < 24 hr, route oral", "conditions": "human", "summary_of_the_method": "as §1"}, "[17]": {"test": "Tmax in CSF of patient with intracerebral and leptomeningeal tuberculosis at 800 […], po QD measured on day 3", "format": "ADME, organism-based, Cerebrospinal fluid", "parameters": "route oral", "conditions": "human"}, "[18]": {"test": "fAUC (0 to 24 hrs) in CSF of patient with intracerebral and leptomeningeal tuberculosis at 800 […], po QD measured on day 3", "format": "ADME, organism-based, Cerebrospinal fluid", "parameters": "dose 800 mg/kg, route oral", "conditions": "human, in vivo"}, "[19]": {"test": "Cmax in plasma of patient with intracerebral and leptomeningeal tuberculosis at 400 […], po QD measured on day 3", "format": "ADME, organism-based", "parameters": "route oral", "conditions": "human"}, "[20]": {"test": "fAUC (0 to 24 hrs) in plasma of patient with intracerebral and leptomeningeal tuberculosis at 400 […], po QD measured on day 3", "format": "ADME, organism-based", "parameters": "route oral", "conditions": "human, in vivo"}, "[21]": {"test": "Tmax in CSF of patient with intracerebral and leptomeningeal tuberculosis at 400 […], po QD measured on day 3", "format": "ADME, organism-based, Cerebrospinal fluid", "parameters": "route oral", "conditions": "human"}, "[22]": {"test": "fAUC (0 to 24 hrs) in plasma of patient with intracerebral and leptomeningeal tuberculosis at 800 […], po QD measured on day 3", "format": "ADME, organism-based", "parameters": "route oral", "conditions": "human, in vivo"}, "[23]": {"test": "Cmax in CSF of patient with intracerebral and leptomeningeal tuberculosis at 800 […], po QD measured on day 3", "format": "ADME, organism-based, Cerebrospinal fluid", "parameters": "route oral", "conditions": "human", "summary_of_the_method": "as §3"}},
  "data": [
    {"smiles": "COc1c(N2C[C@@H]3CCCN[C@@H]3C2)c(F)cc2c(=O)c(C(=O)O)cn(C3CC3)c12", "note": "[MOXIFLOXACIN]", "values": [
      {"measurement": "MIC", "setting": "[1]", "result": 0.15, "unit": "µg/mL"},
      {"measurement": "Activity", "setting": "Homo sapiens [2]", "result": "Non-toxic"},
      {"measurement": "Activity", "setting": "Homo sapiens [3]", "result": "Non-toxic"},
      {"measurement": "Cmax", "setting": "[4]", "result": 2450, "unit": "ng/mL"},
      {"measurement": "Cmax", "setting": "[5]", "result": 616, "unit": "ng/mL"},
      {"measurement": "Activity", "setting": "Homo sapiens [6]", "result": "Non-toxic"},
      {"measurement": "AUC at 24 h", "setting": "[7]", "result": 14300, "unit": "ng·h/mL"},
      {"measurement": "Tmax", "setting": "[8]", "result": 2, "unit": "h"},
      {"measurement": "Tmax", "setting": "[9]", "result": 2, "unit": "h"},
      {"measurement": "AUC at 24 h", "setting": "[10]", "result": 19400, "unit": "ng·h/mL"},
      {"measurement": "Activity", "setting": "Homo sapiens [11]", "result": "Non-toxic"},
      {"measurement": "AUC at 24 h", "setting": "[12]", "result": 8400, "unit": "ng·h/mL"},
      {"measurement": "Activity", "setting": "Homo sapiens [13]", "result": "Non-toxic"},
      {"measurement": "fAUC", "setting": "[14]", "result": 8400, "unit": "ng·h/mL"},
      {"measurement": "Activity", "setting": "Homo sapiens [15]", "result": "Non-toxic"},
      {"measurement": "AUC at 24 h", "setting": "[16]", "result": 8900, "unit": "ng·h/mL"},
      {"measurement": "Tmax", "setting": "[17]", "result": 4, "unit": "h"},
      {"measurement": "fAUC", "setting": "[18]", "result": 14300, "unit": "ng·h/mL"},
      {"measurement": "Cmax", "setting": "[19]", "result": 1060, "unit": "ng/mL"},
      {"measurement": "fAUC", "setting": "[20]", "result": 5300, "unit": "ng·h/mL"},
      {"measurement": "Tmax", "setting": "[21]", "result": 4, "unit": "h"},
      {"measurement": "fAUC", "setting": "[22]", "result": 11600, "unit": "ng·h/mL"},
      {"measurement": "Cmax", "setting": "[23]", "result": 1420, "unit": "ng/mL"}
    ]}
  ]
}
